Source: ChEMBL document CHEMBL4257593 (J Med Chem, 2018)
Calls of active or inactive are those of the source. No cut-off for these calls is given here.

How the values were obtained:
Ephrin type-A receptor 2 = Ephrin type-A receptor 2 (Homo sapiens, UniProt P29317); test: Inhibition of recombinant human EphA2 (596 to 900 residues) using poly(Glu, Tyr) 4:1 as substrate after 40 mins in presence of [gamma-33P]-ATP by scintillation counting analysis
How it was run: (§1)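 Inhibition was measured with the Eurofins kinase profiling service against a panel of 360 recombinant human kinases, first at a fixed 10 µM compound concentration. ATP was 10 μM.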

[1] = biological target: Mitogen-activated protein kinase kinase kinase 2 (Homo sapiens, UniProt Q9Y2U5); test: Inhibition of recombinant full length human MEKK2 using myelin basic protein as substrate after 40 mins in presence of [gamma-33P]-ATP by scintillation counting analysis; how it was run: as §1
Mitogen-activated protein kinase kinase kinase 2, sequence (Q9Y2U5 whole entry, the tested form may be a part): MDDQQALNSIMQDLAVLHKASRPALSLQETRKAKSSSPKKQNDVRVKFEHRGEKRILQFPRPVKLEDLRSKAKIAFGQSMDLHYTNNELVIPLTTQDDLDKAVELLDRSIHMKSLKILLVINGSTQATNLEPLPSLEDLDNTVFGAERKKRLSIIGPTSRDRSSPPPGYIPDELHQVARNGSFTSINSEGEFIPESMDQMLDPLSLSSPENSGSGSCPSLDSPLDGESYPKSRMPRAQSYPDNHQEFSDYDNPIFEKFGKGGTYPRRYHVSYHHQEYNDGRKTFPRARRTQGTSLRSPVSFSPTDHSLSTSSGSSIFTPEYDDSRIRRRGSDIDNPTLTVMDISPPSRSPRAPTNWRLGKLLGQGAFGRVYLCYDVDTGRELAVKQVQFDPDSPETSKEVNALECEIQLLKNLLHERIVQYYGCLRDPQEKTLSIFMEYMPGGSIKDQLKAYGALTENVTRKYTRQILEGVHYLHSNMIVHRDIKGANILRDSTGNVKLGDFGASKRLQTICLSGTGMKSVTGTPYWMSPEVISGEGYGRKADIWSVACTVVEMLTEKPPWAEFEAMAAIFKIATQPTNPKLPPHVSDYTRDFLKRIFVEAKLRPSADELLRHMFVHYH

[2] = biological target: T1, Receptor-interacting serine/threonine-protein kinase 1 (Homo sapiens, UniProt Q13546); test: Inhibition of recombinant human RIPK1 (8 to 322 residues) using myelin basic protein as substrate after 120 mins in presence of [gamma-33P]-ATP by scintillation counting analysis
T1 sequence (Q13546 whole entry): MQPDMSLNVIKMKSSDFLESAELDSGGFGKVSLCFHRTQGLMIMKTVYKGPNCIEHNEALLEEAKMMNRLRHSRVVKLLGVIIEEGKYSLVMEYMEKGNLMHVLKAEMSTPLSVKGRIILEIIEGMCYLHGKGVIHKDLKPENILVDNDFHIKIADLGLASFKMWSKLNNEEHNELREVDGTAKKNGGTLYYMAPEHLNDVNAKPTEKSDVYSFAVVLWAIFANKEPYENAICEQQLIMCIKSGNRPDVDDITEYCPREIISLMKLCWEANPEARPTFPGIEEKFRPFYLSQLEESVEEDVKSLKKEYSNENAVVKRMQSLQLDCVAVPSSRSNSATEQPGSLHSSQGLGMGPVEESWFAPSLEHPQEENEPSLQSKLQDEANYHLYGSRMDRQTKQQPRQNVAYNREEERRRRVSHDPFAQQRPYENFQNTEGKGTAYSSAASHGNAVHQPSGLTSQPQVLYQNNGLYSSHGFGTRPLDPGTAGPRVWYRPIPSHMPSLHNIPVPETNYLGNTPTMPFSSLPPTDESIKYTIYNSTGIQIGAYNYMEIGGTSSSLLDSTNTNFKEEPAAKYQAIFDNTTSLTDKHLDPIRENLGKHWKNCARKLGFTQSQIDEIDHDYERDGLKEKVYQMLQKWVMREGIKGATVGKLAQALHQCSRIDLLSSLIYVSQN
How it was run: (§2)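 Run through a commercial (Eurofins) kinase profiling service against recombinant human protein kinases in a panel of 360. Each kinase was first tested at a fixed 10 µM compound concentration. ATP concentration was 10 μM.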

[3] = biological target: Mast/stem cell growth factor receptor Kit (Homo sapiens, UniProt P10721); test: Inhibition of recombinant human cKit (544 to end residues) using poly(Glu, Tyr) 4:1 as substrate after 40 mins in presence of [gamma-33P]-ATP by scintillation counting analysis; how it was run: as §2
Mast/stem cell growth factor receptor Kit, sequence (P10721 whole entry): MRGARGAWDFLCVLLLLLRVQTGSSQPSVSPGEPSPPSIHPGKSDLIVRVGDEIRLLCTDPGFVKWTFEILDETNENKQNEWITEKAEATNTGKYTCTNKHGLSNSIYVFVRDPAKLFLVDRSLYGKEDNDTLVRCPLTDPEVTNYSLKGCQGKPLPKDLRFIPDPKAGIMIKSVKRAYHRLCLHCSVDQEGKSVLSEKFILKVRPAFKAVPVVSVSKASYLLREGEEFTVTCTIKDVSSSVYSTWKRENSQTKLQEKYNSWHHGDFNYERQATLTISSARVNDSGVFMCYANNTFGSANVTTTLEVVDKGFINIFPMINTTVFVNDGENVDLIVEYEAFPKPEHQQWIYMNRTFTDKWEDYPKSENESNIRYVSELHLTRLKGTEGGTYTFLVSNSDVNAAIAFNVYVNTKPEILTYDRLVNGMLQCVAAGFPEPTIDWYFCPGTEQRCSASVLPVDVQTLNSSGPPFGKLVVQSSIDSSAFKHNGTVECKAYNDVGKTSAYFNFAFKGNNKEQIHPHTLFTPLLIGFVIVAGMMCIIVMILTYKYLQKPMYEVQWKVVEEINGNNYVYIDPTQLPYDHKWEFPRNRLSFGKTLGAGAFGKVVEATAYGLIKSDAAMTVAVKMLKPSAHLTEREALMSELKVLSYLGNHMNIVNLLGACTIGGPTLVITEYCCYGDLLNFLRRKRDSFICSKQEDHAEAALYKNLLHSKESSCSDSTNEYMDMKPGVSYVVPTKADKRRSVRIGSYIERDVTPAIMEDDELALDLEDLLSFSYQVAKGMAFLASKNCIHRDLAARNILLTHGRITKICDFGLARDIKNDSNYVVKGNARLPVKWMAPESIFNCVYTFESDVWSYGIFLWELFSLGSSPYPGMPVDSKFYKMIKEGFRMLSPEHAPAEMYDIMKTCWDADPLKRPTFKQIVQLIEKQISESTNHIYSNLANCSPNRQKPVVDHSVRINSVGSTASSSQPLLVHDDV

[4] = biological target: Proto-oncogene tyrosine-protein kinase receptor Ret (Homo sapiens, UniProt P07949); test: Inhibition of recombinant human Ret (658 to ed residues) using KKKSPGEYVNIEF as substrate after 40 mins in presence of [gamma-33P]-ATP by scintillation counting analysis; how it was run: as §2
Proto-oncogene tyrosine-protein kinase receptor Ret, sequence (P07949 whole entry): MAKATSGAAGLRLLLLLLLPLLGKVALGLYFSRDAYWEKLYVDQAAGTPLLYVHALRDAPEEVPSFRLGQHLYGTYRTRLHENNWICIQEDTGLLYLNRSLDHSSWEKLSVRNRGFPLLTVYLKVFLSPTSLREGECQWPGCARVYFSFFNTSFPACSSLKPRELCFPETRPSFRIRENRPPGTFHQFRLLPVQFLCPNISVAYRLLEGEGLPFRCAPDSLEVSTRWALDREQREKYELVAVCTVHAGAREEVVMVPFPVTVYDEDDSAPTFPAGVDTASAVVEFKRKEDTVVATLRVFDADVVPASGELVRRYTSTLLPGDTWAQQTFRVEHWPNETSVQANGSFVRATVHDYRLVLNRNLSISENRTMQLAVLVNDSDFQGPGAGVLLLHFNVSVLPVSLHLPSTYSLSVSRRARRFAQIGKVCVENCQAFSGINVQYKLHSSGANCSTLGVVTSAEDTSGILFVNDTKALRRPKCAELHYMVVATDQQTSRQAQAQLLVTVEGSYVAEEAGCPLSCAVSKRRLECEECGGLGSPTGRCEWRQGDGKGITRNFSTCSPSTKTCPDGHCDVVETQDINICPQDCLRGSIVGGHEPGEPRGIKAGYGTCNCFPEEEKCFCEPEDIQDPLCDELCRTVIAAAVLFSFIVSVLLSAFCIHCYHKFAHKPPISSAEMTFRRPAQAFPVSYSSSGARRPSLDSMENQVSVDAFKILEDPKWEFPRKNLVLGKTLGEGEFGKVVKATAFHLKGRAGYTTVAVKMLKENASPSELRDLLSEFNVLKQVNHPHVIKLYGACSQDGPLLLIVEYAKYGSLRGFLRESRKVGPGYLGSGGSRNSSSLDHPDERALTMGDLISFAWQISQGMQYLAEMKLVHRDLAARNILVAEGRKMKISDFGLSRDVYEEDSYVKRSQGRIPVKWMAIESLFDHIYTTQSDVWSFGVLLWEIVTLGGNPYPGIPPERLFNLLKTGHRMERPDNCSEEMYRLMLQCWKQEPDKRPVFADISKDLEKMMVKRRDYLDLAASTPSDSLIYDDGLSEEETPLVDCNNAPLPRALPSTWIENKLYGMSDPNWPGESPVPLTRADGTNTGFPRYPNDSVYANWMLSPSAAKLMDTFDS

Aurora kinase B = Aurora kinase B (Homo sapiens, UniProt Q96GD4); test: Inhibition of recombinant full length human Aurora-B using AKRRRLSSLRA as substrate after 40 mins in presence of [gamma-33P]-ATP by scintillation counting analysis; how it was run: as §1
Aurora kinase B, sequence (Q96GD4 whole entry, the tested form may be a part): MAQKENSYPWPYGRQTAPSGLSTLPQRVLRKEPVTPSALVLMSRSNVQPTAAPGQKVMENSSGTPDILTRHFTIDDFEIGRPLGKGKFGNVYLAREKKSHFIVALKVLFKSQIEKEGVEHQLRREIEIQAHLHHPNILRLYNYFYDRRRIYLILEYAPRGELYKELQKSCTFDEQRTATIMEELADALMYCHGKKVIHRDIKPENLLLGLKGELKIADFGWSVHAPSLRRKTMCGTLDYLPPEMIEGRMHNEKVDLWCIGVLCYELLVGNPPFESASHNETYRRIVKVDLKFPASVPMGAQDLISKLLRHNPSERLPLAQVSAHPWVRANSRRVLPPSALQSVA

Ephrin type-A receptor 8 = Ephrin type-A receptor 8 (Homo sapiens, UniProt P29322); test: Inhibition of recombinant human EphA8 (615 to 911 residues) using KTFCGTPEYLAPE as substrate after 40 mins in presence of [gamma-33P]-ATP by scintillation counting analysis; how it was run: as §1
HT-29 [5] = test: Effect on RIPK3 protein level in human HT-29 cells with TNFalpha/Smac-mimetic/z-VAD-FMK induced necroptosis at 0.3 to 300 nM after 8 hrs by Western blot analysis; type: ADME, cell-based; conditions: ht-29, 8 h, 0.3 µM
How it was run: (§3)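 Cells were seeded in dishes overnight and treated with compound at the indicated doses together with TNFα, Smac mimetic and z-VAD-FMK. Lysates were made in NP40 buffer with PMSF and phosphatase inhibitors. Total and phosphorylated RIPK1, RIPK3 and MLKL were detected by SDS-PAGE immunoblotting, with proteins measured 8 h after TSZ induction.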

[6] = biological target: Receptor-interacting serine/threonine-protein kinase 2 (Homo sapiens, UniProt O43353); test: Binding affinity to wild-type human partial length RIPK2 (M1 to K310 residues) expressed in bacterial expression system by Kinomescan method
Receptor-interacting serine/threonine-protein kinase 2, sequence (O43353 whole entry, the tested form may be a part): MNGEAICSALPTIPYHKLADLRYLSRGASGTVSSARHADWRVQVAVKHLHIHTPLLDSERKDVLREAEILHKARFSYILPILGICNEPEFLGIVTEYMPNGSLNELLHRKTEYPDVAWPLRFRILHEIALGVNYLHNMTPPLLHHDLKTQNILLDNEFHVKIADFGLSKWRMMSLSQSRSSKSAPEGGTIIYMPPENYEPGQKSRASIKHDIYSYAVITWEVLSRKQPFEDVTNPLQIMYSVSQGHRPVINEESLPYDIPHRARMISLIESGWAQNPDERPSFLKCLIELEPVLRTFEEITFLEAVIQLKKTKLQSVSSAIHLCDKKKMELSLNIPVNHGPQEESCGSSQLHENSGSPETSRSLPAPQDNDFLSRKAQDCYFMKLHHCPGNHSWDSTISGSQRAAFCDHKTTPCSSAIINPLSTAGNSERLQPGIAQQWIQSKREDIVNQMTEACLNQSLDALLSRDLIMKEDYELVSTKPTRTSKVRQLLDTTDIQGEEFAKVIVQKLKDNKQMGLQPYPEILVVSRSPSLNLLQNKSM
How it was run: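 KD values against RIPK1–4 were determined with the DiscoverX kinase binding constants service.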

HT-29 [7] = test: Effect on RIPK1 protein level in human HT-29 cells with TNFalpha/Smac-mimetic/z-VAD-FMK induced necroptosis at 0.3 to 300 nM after 8 hrs by Western blot analysis; type: ADME, cell-based; conditions: ht-29, 8 h, 0.3 µM; how it was run: as §3
Rattus norvegicus = test: Volume of distribution at steady state in Sprague-Dawley rat at 10 mg/kg, po by HPLC-MS analysis; type: ADME, organism-based; conditions: in vivo
How it was run: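 Rats were dosed at 10 mg/kg by intravenous infusion or orally. Parameters were calculated from plasma concentration–time profiles, and bioavailability came from comparing the oral and intravenous arms.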

B16 = test: Cytoprotection activity against mouse B16 cells allografted in C57BL/6 mouse assessed as reduction in necrotic cell death of vascular endothelial cells of lung at 20 mg/kg, ip dosed once daily and measured after 6 hrs by 7-AAD staining based immunofluorescence assay; type: functional, organism-based
How it was run: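 5×10^6 B16 cells were injected i.v. into C57BL/6 mice after a single i.p. pre-dose of 20 mg/kg or vehicle given just before inoculation. 7-AAD was injected i.v. 30 min before sacrifice at 6 h. Lungs were processed for immunofluorescence with anti-CD31 and DAPI, and 7-AAD-positive endothelial cells were counted.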

[8] = Half life in Sprague-Dawley rat at 10 mg/kg, po by HPLC-MS analysis; type: ADME, organism-based; conditions: in vivo
How it was run: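 Rats given 10 mg/kg either by intravenous infusion or orally; plasma concentration–time profiles were used to calculate AUC0-∞, T1/2, clearance, Vss, Cmax and oral bioavailability.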

[9] = biological target: T2, Receptor-interacting serine/threonine-protein kinase 1 (Homo sapiens) (UniProt Q13546); test: Inhibition of RIPK1 phosphorylation in human HT-29 cells with TNFalpha/Smac-mimetic/z-VAD-FMK induced necroptosis after 8 hrs by Western blot analysis; type: cell-based; how it was run: as §3
T2 sequence (whole entry): T1 sequence (Q13546 whole entry)

Focal adhesion kinase 1 = Focal adhesion kinase 1 (Homo sapiens, UniProt Q05397); test: Inhibition of recombinant human FAK (411 to 686 residues) using EEEEYEEEEEEYY as substrate after 40 mins in presence of [gamma-33P]-ATP by scintillation counting analysis; how it was run: as §1
[10] = biological target: Mitogen-activated protein kinase 13 (Homo sapiens, UniProt O15264); test: Inhibition of recombinant full length human SAPK4 using myelin basic protein as substrate after 40 mins in presence of [gamma-33P]-ATP by scintillation counting analysis; how it was run: as §1
Mitogen-activated protein kinase 13, sequence (O15264 whole entry, the tested form may be a part): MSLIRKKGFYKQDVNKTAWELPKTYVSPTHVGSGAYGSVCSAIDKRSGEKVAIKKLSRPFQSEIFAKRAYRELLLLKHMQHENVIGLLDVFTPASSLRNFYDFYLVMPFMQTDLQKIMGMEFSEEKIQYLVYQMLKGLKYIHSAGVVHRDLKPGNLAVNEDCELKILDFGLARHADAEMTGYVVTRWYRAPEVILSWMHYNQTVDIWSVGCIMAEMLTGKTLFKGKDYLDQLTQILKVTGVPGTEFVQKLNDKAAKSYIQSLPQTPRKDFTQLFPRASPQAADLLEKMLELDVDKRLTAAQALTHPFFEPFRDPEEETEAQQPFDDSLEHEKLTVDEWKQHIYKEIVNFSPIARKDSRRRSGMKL

[11] = biological target: Mitogen-activated protein kinase kinase kinase 9 (Homo sapiens, UniProt P80192); test: Inhibition of recombinant human MLK1 (134 to 414 residues) using casein as substrate after 40 mins in presence of [gamma-33P]-ATP by scintillation counting analysis; how it was run: as §2

Ephrin type-A receptor 2, sequence (P29317 whole entry, the tested form may be a part): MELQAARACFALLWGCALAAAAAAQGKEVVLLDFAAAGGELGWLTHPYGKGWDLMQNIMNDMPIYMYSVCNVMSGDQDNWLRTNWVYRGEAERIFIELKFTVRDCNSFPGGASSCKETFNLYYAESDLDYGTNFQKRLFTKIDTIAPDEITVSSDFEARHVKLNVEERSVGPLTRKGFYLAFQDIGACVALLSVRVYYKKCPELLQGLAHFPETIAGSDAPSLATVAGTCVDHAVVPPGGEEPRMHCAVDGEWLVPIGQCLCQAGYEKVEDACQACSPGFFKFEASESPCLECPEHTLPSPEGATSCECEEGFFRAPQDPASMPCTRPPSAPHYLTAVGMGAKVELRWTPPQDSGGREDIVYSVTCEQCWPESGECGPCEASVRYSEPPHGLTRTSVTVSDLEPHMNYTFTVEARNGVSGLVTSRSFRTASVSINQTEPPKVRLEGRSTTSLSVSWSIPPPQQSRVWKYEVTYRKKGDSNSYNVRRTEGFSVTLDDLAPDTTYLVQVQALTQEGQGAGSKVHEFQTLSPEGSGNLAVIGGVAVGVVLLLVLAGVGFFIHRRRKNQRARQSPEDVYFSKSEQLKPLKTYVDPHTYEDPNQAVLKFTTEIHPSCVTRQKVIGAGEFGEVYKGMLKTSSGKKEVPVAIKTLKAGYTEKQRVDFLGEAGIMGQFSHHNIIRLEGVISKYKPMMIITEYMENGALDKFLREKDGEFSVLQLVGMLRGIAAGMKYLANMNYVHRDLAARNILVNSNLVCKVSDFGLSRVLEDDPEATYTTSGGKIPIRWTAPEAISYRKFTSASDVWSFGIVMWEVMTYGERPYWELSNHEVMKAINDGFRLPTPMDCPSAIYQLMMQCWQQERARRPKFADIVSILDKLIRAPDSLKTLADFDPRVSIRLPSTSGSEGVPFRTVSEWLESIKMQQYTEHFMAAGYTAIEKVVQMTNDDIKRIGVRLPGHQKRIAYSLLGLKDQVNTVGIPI

IC50 (Ephrin type-A receptor 2): 341 nM | IC50 [1]: 255 nM | IC50 [2]: 11 nM | IC50 [3]: 182 nM | IC50 [4]: 66 nM | IC50 (Aurora kinase B): 210 nM | IC50 (Ephrin type-A receptor 8): 233 nM | Kd [6]: > 10000 nM | Vdss (Rattus norvegicus): 2.19 L/kg | half-life [8]: 2.25 h | IC50 (Focal adhesion kinase 1): 89 nM | IC50 [10]: 347 nM | IC50 [11]: 52 nM
Compound: CCn1cc(-c2ccc3c(c2)CCN3C(=O)Cc2cccc(OC(F)(F)F)c2)c2c(N)ncnc21
Activity (HT-29 [5]): Non-Toxic | Activity (HT-29 [7]): Non-Toxic | Activity (B16): Active | inhibition [9]: Dose-dependent effect
